According to the M2OR odorant receptor database:
Numbering of substitutions follows the chain as printed.

Legend:
Conditions in all cases: stereoisomer not certain
[1] = system: T1, OR1N2
T1 sequence (whole entry): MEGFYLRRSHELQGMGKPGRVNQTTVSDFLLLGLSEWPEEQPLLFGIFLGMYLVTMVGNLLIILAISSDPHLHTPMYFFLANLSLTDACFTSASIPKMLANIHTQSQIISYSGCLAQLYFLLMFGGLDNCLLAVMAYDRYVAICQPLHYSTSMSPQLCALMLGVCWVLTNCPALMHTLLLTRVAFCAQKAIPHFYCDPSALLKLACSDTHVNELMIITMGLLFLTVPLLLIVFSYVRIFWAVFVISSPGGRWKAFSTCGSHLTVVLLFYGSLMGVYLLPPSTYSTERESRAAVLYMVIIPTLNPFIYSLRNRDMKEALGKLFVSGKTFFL
How it was run: (§1)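 Assay methods differ from source to source, frequently being transient luciferase assays in mammalian cell lines. For each receptor–molecule pair, the label responsive (active) applies when the original authors judged the measured signal statistically different from baseline, and non-responsive (inactive) applies otherwise.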

[2] = target: T2, OR1Q1 (Homo sapiens) (UniProt Q15612)
T2 sequence (whole entry): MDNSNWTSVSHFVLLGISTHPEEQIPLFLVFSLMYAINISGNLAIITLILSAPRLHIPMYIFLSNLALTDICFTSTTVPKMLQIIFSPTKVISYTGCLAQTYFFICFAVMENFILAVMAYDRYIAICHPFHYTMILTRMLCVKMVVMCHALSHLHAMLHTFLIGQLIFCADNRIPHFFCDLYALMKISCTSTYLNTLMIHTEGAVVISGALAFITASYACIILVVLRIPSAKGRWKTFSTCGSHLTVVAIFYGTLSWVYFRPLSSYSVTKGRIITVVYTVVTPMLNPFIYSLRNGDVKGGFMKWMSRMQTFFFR
How it was run: as §1

[3] = system: T3, OR1Q1
T3 sequence (whole entry): T2 sequence (whole entry) with Q24R, I163M
How it was run: as §1

[4] = target: T4, OR1S1 (Homo sapiens) (UniProt Q8NH92)
T4 sequence (whole entry): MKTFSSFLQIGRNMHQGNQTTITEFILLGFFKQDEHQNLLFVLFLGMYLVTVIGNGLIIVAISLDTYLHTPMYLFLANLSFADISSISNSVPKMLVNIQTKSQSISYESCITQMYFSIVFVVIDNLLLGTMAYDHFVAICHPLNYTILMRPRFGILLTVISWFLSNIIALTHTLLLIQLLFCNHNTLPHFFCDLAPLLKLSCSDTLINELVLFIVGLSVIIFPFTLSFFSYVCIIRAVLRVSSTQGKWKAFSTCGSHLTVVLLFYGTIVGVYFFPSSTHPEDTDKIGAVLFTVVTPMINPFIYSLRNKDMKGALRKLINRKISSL
How it was run: as §1

[5] = target: T5, OR1S2 (Homo sapiens) (UniProt Q8NGQ3)
T5 sequence (whole entry): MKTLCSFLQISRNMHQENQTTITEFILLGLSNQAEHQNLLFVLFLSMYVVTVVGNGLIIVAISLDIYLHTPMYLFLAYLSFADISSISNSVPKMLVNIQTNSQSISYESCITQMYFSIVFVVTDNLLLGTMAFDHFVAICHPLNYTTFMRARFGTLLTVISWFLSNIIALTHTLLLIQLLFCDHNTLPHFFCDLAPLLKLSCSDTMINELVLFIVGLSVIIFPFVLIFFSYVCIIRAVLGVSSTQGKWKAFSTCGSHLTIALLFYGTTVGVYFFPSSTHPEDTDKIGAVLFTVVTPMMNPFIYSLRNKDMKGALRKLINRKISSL
How it was run: as §1

[6] = system: T6, OR1S2 E17G
T6 sequence (whole entry): T5 sequence (whole entry) with E17G
How it was run: as §1

[7] = system: T7, OR1S2 V225T G240R
T7 sequence (whole entry): T5 sequence (whole entry) with V225T, G240R
How it was run: as §1

[8] = target: T8, OR2A1 (Homo sapiens) (UniProt Q8NGT9)
T8 sequence (whole entry): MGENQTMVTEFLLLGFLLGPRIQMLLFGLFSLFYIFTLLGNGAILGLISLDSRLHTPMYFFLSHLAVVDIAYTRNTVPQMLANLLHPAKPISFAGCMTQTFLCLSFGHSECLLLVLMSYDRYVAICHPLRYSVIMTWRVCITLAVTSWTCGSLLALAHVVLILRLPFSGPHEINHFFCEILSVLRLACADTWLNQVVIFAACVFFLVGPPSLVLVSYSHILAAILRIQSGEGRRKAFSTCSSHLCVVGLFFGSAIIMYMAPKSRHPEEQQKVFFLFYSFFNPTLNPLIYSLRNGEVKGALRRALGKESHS
How it was run: as §1

[9] = system: T9, OR2A1 S168C
T9 sequence (whole entry): T8 sequence (whole entry) with S168C
How it was run: as §1

[10] = target: OR1P1 (Homo sapiens) (UniProt Q8NH06)
How it was run: as §1

Measured: odorant receptor agonist call

Sequence of OR1P1 (Homo sapiens) (Q8NH06 whole entry K185A): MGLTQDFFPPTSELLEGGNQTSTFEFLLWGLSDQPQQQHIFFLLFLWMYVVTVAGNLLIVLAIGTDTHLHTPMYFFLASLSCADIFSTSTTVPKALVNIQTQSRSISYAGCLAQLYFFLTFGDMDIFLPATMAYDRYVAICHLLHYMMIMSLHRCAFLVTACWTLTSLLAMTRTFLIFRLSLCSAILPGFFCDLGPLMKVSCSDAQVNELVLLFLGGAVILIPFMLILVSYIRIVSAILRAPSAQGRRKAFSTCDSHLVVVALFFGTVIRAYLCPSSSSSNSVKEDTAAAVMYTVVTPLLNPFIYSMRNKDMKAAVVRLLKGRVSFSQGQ

CC1=C(O)C(=O)C(C)O1 (stereo unspecified)
not listed: [10]
inactive: all other assays above

CCCCCCCCCCCC(=O)O
inactive: [8]

CCC(S)C(C)CO (stereo unspecified)
inactive: [1] | [2] | [4] | [5] | [8]

CC1=C(O)C(=O)OC1C (stereo unspecified)
not listed: [10]
inactive: all other assays above

CCCCCCCCCCCCCCCC(=O)OCC
inactive: [8]

CCC(O)CC
inactive: [8]

Cc1cccc(C)c1C
inactive: [8]

CC1=NC(C)C(C)S1 (stereo unspecified)
not listed: [10]
inactive: all other assays above

CCCCC(S)C(C)CO (stereo unspecified)
inactive: [1] | [2] | [4] | [5] | [8]

CCCCCCCCCCCCCCCC(=O)[O-].[H+]
inactive: [8]

CCCCCC(S)C(C)CO (stereo unspecified)
inactive: [1] | [2] | [4] | [5] | [8]

CCC1OC(=O)C(O)=C1C (stereo unspecified)
not listed: [10]
inactive: all other assays above

CCCCCCCCCCCCCC(=O)O
inactive: [8]

CCCCC(=O)C(C)=O
inactive: [8]

CCCCCCCCCCCCCCCCCC(=O)OC
inactive: [8]

CCCCCCC=CCCC=O
not listed: [10]
inactive: all other assays above

CC(CO)CS (stereo unspecified)
inactive: [1] | [2] | [4] | [5] | [8]

CCCCCCCCCC(=O)OC
inactive: [8]

COc1ccc2[nH]cc(CCNC(C)=O)c2c1
inactive: [8]

CCC(C)CO (stereo unspecified)
inactive: [8]

Cc1cnc(C)c(C)n1
not listed: [10]
inactive: all other assays above

CC1CCCCCCCCCCCCC(=O)C1 (stereo unspecified)
inactive: [1] | [10] | [2] | [4] | [5] | [8]

CCCC(S)CCOC(C)=O (stereo unspecified)
not listed: [10]
inactive: all other assays above

CCCCCC(=O)C(C)C(C)=O (stereo unspecified)
inactive: [1] | [2] | [4] | [5] | [8]

CCC1OC(C)=C(O)C1=O (stereo unspecified)
not listed: [10]
inactive: all other assays above

CC(=O)c1c(C)c([N+](=O)[O-])c(C(C)(C)C)c([N+](=O)[O-])c1C
inactive: [1] | [10] | [2] | [4] | [5] | [8]

CCCCCCCCCCCCCCCC(=O)OC
inactive: [8]
